Only some compounds are listed: those with a hit (about 5.8% of all), similar ones and a draw of the others.
Pf Dd2 growth = P. falciparum Dd2 growth inhibitors, primary screen, SYBR Green fluorescence, single dose replicates | activity change, % at 10 µM | AID 1159554, 2015 | actives 2.3% (n = 94,000) | 72 h; active compounds read low; in the data active = activity change below about -80%; inconclusive = no clear call, values can overlap the other calls
IDH1 R132H inh = inhibitors of IDH1 R132H reductase, primary screen, biochemical, plate reader, single point; Isocitrate dehydrogenase [NADP] cytoplasmic (Homo sapiens), O75874; diaphorase/resazurin fluorescence, 60 min; inhibition, % at 10 µM; actives 0.18% (n = 70,000); AID 624101, 2012; in the data active = inhibition above about 34%; inconclusive = no clear call, values can overlap the other calls; inactive = below about 11%
Target sequence (O75874 whole entry R132H): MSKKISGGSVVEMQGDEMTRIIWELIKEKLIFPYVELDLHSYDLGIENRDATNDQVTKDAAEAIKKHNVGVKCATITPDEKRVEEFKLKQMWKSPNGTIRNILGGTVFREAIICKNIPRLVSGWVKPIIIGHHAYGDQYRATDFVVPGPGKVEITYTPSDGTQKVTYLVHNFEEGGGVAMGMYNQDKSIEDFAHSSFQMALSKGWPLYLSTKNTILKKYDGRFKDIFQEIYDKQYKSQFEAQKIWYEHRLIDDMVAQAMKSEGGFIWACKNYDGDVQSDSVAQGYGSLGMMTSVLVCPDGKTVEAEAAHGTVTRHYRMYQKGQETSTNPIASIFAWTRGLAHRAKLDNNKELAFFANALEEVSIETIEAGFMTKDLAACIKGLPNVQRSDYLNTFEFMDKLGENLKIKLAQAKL
T cruzi growth-1 = T. cruzi intracellular proliferation inhibitors, primary screen, cell-based, beta-gal Tulahuen parasites, NIH3T3 host, luminescence. T. cruzi beta-gal in NIH3T3, GalScreen luminescence, 90 h. inhibition, % at 8.34 µM. actives 5.9% (n = 77,000). AID 624255, 2012;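 active = mean inhibition above about 93%, with at least 55% of replicates each passing it, limit read from the data, passing the limit was not always enough; inconclusive = only one of those two conditions holds; inactive = neither condition holds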
GASC1 inh = inhibitors of GASC-1 (KDM4C) histone demethylase, primary screen, biochemical, single concentration HTS; GST-KDM4C 2-372, H3K9me3 peptide, LANCE TR-FRET; actives 0.15% (n = 96,000); inhibition, % at 12.5 µM; Lysine-specific demethylase 4C (Homo sapiens), Q9H3R0; AID 720574, 2013;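 active = mean replicate inhibition above about 25%, with at least 55% of replicates also reaching it, limit read from the data, passing the limit was not always enough; inconclusive = only one of those two conditions met; inactive = neither condition met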
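System: N-terminal GST-fused human GASC-1 (KDM4C) fragment, residues 2-372 / Amount: 10 nM GST-KDM4C in enzyme reaction / Also added: H3K9me3 peptide with Fe(II)/2OG / Times: 30 min demethylation and 1 h detection at room temperature / Signal: LANCE TR-FRET / Read-out basis: Fall in 671/618 emission ratio as inhibition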
T cruzi growth-2 = T. cruzi intracellular proliferation inhibitors, confirmation, cell-based, NIH3T3 host, beta-gal parasite, luminescence, cherry-pick; shares compounds with T cruzi growth-1; T. cruzi beta-gal in NIH3T3, GalScreen luminescence, 90 h; inhibition, % at 8.35 µM; actives 72% (n = 5,600);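 active = mean replicate inhibition above about 95% and at least 55% of replicates individually reaching it, limit read from the data; inconclusive = only one of the two criteria is met; inactive = neither criterion is met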
T cruzi growth-3 = inhibitors of intracellular T. cruzi replication, confirmation, NIH3T3 host cells, beta-gal parasites, cherry-pick, set 2; shares compounds with T cruzi growth-1; T. cruzi beta-gal in NIH3T3, GalScreen luminescence, 90 h; inhibition, % at 2.09 µM; actives 21% (n = 5,600); AID 651740, 2012;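 active = mean inhibition above about 95%, with at least 55% of replicates also reaching it, limit read from the data; inconclusive = meets just one of the two conditions; inactive = meets neither condition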
NIH3T3 tox = cytotoxicity in mouse NIH/3T3 fibroblasts, confirmation, cytotoxicity control for T. cruzi proliferation inhibitor project, cell-based, cherry-pick, single point; NIH/3T3 viability, CellTiter-Glo ATP luminescence, 90 h; cytotoxicity (signal decrease), % at 8.35 µM; shares compounds with T cruzi growth-1; actives 14% (n = 5,600); AID 651742, 2012;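 active = mean signal decrease across replicates above about 35% based on untreated-well scatter, with enough replicates individually passing, limit read from the data; inconclusive = no rule stated though some were filed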
NIH3T3 tox 2 = NIH/3T3 fibroblast cytotoxicity, confirmation, cytotoxicity control, cell-based, cherry-pick, single point, set 2 | inhibition, % at 24.9 µM | AID 651744, 2012 | actives 56% (n = 5,600) | NIH/3T3 viability, CellTiter-Glo ATP luminescence, 90 h | shares compounds with T cruzi growth-1;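 active = mean loss of cell viability signal at or above a set limit, and enough replicates individually reaching it; inconclusive = meets only the mean limit or only the replicate share; inactive = meets neither condition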
Each line names hits and unclear results; the compound was inactive in the other large screens (follow-up assays come after a bar, where shown).

C[C@@H]1CN([C@@H](C)CO)C(=O)c2cc(NS(=O)(=O)c3ccc(F)cc3)ccc2O[C@H]1CN(C)Cc1ccc(-c2ccccc2)cc1	T cruzi growth-1 inconclusive | T cruzi growth-2 106.5 | T cruzi growth-3 inactive | NIH3T3 tox inactive | NIH3T3 tox 2 103.5
C[C@H](CO)N1C[C@H](C)[C@H](CN(C)C(=O)Nc2ccccc2)Oc2ncc(-c3cccc(C(F)(F)F)c3)cc2C1=O	none (no result: IDH1 R132H inh)
C[C@@H]1CN([C@H](C)CO)S(=O)(=O)c2ccc(-c3ccncc3)cc2O[C@H]1CN(C)Cc1cncnc1	T cruzi growth-1 107 | T cruzi growth-2 97 | T cruzi growth-3 inactive | NIH3T3 tox inactive | NIH3T3 tox 2 53
CC(Oc1ccc(-c2ccccc2)cc1)C(=O)Nc1ccccc1[N+](=O)[O-] (stereo unspecified)	none (no result: Pf Dd2 growth, T cruzi growth-1, GASC1 inh)
CC1(C)COC(/C=C(\N)c2ccc(Br)cc2)=N1	none (no result: Pf Dd2 growth, T cruzi growth-1, GASC1 inh)
CCOC(=O)Nc1ccc2c(c1)N(C(=O)CCN1CCOCC1)c1ccccc1CC2	none (no result: Pf Dd2 growth, T cruzi growth-1, GASC1 inh)
O=C(CC1NC2CCCCC2NC1=O)Nc1ccc2c(c1)OCCO2 (stereo unspecified)	none (no result: Pf Dd2 growth, T cruzi growth-1, GASC1 inh)
COc1ccc(S(=O)(=O)N(C)C[C@H]2Oc3cc(C4=CCCC4)ccc3S(=O)(=O)N([C@H](C)CO)C[C@H]2C)cc1	T cruzi growth-1 122.4 | T cruzi growth-2 103.4 | T cruzi growth-3 inactive | NIH3T3 tox inactive | NIH3T3 tox 2 56.8
Cc1cc(NC(=O)C(=O)NCc2cccnc2)ccc1Br	none (no result: Pf Dd2 growth, T cruzi growth-1, GASC1 inh)
Cc1noc(C)c1S(=O)(=O)Nc1ccc2c(c1)C(=O)N([C@H](C)CO)C[C@@H](C)[C@H](CN(C)S(=O)(=O)c1ccc(Cl)cc1)OCCCC[C@@H](C)O2	Pf Dd2 growth inconclusive, T cruzi growth-1 104 (no result: IDH1 R132H inh) | T cruzi growth-2 107 | T cruzi growth-3 inactive | NIH3T3 tox inactive | NIH3T3 tox 2 inactive
CN(C)C(=O)c1ccc(-c2ccc3c(c2)[C@@H]2[C@@H](CCN2C(=O)C2CCOCC2)[C@H](CO)N3C)cc1	T cruzi growth-1 96.6 (no result: IDH1 R132H inh) | T cruzi growth-2 105.6 | T cruzi growth-3 inactive | NIH3T3 tox inactive | NIH3T3 tox 2 inactive
Cc1ccc(S(=O)(=O)N(C)C[C@H]2Oc3ncc(C#CCC(C)C)cc3C(=O)N([C@@H](C)CO)C[C@H]2C)cc1	T cruzi growth-1 105 | T cruzi growth-2 104 | T cruzi growth-3 inactive | NIH3T3 tox inactive | NIH3T3 tox 2 93
COc1ccccc1C#Cc1ccc2c(c1)O[C@H](CN(C)Cc1ccccc1)[C@H](C)CN([C@H](C)CO)S2(=O)=O	T cruzi growth-1 120.9 | T cruzi growth-2 103.9 | T cruzi growth-3 inactive | NIH3T3 tox inactive | NIH3T3 tox 2 inactive
CC1CCN(S(=O)(=O)c2cn(CC(=O)N(C)Cc3ccccc3)c(=O)c3ccccc23)CC1	none (no result: Pf Dd2 growth, T cruzi growth-1, GASC1 inh)
C[C@H]1CN([C@@H](C)CO)C(=O)c2cccc(NS(C)(=O)=O)c2O[C@@H]1CN(C)S(=O)(=O)c1cccs1	T cruzi growth-1 inconclusive | T cruzi growth-2 inactive | T cruzi growth-3 inactive | NIH3T3 tox inactive | NIH3T3 tox 2 48.1
C[C@@H]1CN([C@H](C)CO)C(=O)c2cc(NC(=O)Nc3ccc(C(F)(F)F)cc3)ccc2O[C@@H](C)CCCCO[C@@H]1CN(C)C(=O)C1CCCCC1	Pf Dd2 growth -84.4, T cruzi growth-1 120.9 (no result: IDH1 R132H inh) | T cruzi growth-2 inactive | T cruzi growth-3 115.6 | NIH3T3 tox inactive | NIH3T3 tox 2 inactive
